According to ChEMBL document CHEMBL5724801, “EUbOPEN Chemogenomics Library - Multiplex” (2024):
Values joined by “and” are separate entries in the source; they are usually repeats but may differ in a detail not shown here. Equal entries are not always repeated.

Tested on: HEK-293T
Assay: Multiplex assay against HEK293T
Type: toxicity, cell-based
Conditions: human
How it was run: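 Phenotypes for tubulin, mitochondrial mass and membrane permeability are expressed as per cents of healthy-nucleus cells. Cells were stained live at seeding with Hoechst33342, BioTracker Green Microtubule Cytoskeleton Dye, MitoTracker Red and Annexin V Alexa Fluor 680, then imaged after compound addition on a CQ1 microscope at 37°C and 5% CO2. Machine-learning gating in CellPathfinder separated Hoechst high-intensity objects from normal cells, divided normal cells by nuclear state (healthy, pyknosed, fragmented) and divided pyknosed cells into mitotic or apoptotic.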

[1] = 12 h, 1 µM, compound concentration 1 uM
[2] = 12 h, 10 µM, compound concentration 10 uM
[3] = 24 h, 1 µM, compound concentration 1 uM
[4] = 24 h, 10 µM, compound concentration 10 uM
[5] = 48 h, 1 µM, compound concentration 1 uM
[6] = 48 h, 10 µM, compound concentration 10 uM

CCOc1ccccc1C(=O)NCC1(N2CCN(CC)CC2)CCCCC1
Population Apoptotic (%) [1]: 17.61% and 11.57% | Population Fragmented Nuclei (%) [1]: 1.59% and 5.52% | Population Hoechst High Intensity Objects (%) [1]: 0% | Population Membrane Permeable-Phenotype (%) [1]: 0.66% and 6.25% | Population Mitotic Cells (%) [1]: 82.39% and 88.43% | Population Normal (%) [1]: 100% | Population Pyknosed Nuclei (%) [1]: 50.48% and 83.45% | Population Tubulin-Different-Phenotype (%) [1]: 10.6% and 18.75% | Total Cell Count [1]: 315 and 145 | Population Apoptotic (%) [2]: 15.84% and 21.31% | Population Fragmented Nuclei (%) [2]: 1.84% and 5.41% | Population Healthy Nuclei (%) [2]: 36.2% and 12.16% | Population Hoechst High Intensity Objects (%) [2]: 0% and 0.67% | Population Membrane Permeable-Phenotype (%) [2]: 0.85% and 0% | Population Mitochondria Different-Phenotype (%) [2]: 25.42% and 50% | Population Mitotic Cells (%) [2]: 84.16% and 78.69% | Population Normal (%) [2]: 100% and 99.33% | Population Pyknosed Nuclei (%) [2]: 61.96% and 82.43% | Population Tubulin-Different-Phenotype (%) [2]: 38.14% and 77.78% | Total Cell Count [2]: 326 and 149 | Population Apoptotic (%) [3]: 13.73% and 14.84% | Population Fragmented Nuclei (%) [3]: 1% and 7.69% | Population Hoechst High Intensity Objects (%) [3]: 0.2% and 0.59% | Population Membrane Permeable-Phenotype (%) [3]: 2.05% and 0% | Population Mitochondria Different-Phenotype (%) [3]: 24.34% and 10.71% | Population Mitotic Cells (%) [3]: 86.27% and 85.16% | Population Normal (%) [3]: 99.8% and 99.41% | Population Pyknosed Nuclei (%) [3]: 30.66% and 75.74% | Population Tubulin-Different-Phenotype (%) [3]: 21.41% and 10.71% | Total Cell Count [3]: 500 and 170 | Population Apoptotic (%) [4]: 40.41% and 45.37% | Population Fragmented Nuclei (%) [4]: 1.63% and 6.29% | Population Hoechst High Intensity Objects (%) [4]: 0% | Population Membrane Permeable-Phenotype (%) [4]: 1.45% and 0% | Population Mitochondria Different-Phenotype (%) [4]: 39.49% and 42.31% | Population Mitotic Cells (%) [4]: 59.59% and 54.63% | Population Normal (%) [4]: 100% | Population Pyknosed Nuclei (%) [4]: 34.03% and 75.52% | Population Tubulin-Different-Phenotype (%) [4]: 64.13% and 73.08% | Total Cell Count [4]: 429 and 143 | Population Fragmented Nuclei (%) [5]: 1.56% and 2.66% | Population Healthy Nuclei (%) [5]: 84.02% and 40.96% | Population Hoechst High Intensity Objects (%) [5]: 0% | Population Membrane Permeable-Phenotype (%) [5]: 5.34% and 1.3% | Population Mitochondria Different-Phenotype (%) [5]: 24.83% and 45.45% | Population Mitotic Cells (%) [5]: 94.59% and 81.13% | Population Normal (%) [5]: 100% | Population Apoptotic (%) [6]: 21.8% and 42.22% | Population Fragmented Nuclei (%) [6]: 2.46% and 4.08% | Population Healthy Nuclei (%) [6]: 79.37% and 50% | Population Hoechst High Intensity Objects (%) [6]: 0.14% and 1.01% | Population Membrane Permeable-Phenotype (%) [6]: 3.96% and 3.06% | Population Mitochondria Different-Phenotype (%) [6]: 67.81% and 74.49% | Population Mitotic Cells (%) [6]: 78.2% and 57.78% | Population Normal (%) [6]: 99.86% and 98.99% | Population Pyknosed Nuclei (%) [6]: 18.17% and 45.92%
